We go through one compound from ChEMBL document CHEMBL4346709, “Design and Optimization Leading to an Orally Active TTK Protein Kinase Inhibitor with Robust Single Agent Efficacy” (J Med Chem, 2019).

Data set [1] concerns the target LRRK2 (Homo sapiens, UniProt Q5S007). In words: Inhibition of recombinant human GST-tagged LRRK2 catalytic domain (970 to 2527 residues) expressed in baculovirus expression system at 3 uM using LRRKtide as substrate measured after 1 hr by Alexa fluor-647 ADP tracer-based ADAPTA assay relative to control. The following applies: probe LRRKtide. The procedure, abridged: (§1)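 Kinase selectivity panel: single-point assessment at 3 µM, n=1.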

For data set [2], the target named is T1, Dual specificity protein kinase TTK (Homo sapiens, UniProt P33981).
T1 sequence (P33981 whole entry): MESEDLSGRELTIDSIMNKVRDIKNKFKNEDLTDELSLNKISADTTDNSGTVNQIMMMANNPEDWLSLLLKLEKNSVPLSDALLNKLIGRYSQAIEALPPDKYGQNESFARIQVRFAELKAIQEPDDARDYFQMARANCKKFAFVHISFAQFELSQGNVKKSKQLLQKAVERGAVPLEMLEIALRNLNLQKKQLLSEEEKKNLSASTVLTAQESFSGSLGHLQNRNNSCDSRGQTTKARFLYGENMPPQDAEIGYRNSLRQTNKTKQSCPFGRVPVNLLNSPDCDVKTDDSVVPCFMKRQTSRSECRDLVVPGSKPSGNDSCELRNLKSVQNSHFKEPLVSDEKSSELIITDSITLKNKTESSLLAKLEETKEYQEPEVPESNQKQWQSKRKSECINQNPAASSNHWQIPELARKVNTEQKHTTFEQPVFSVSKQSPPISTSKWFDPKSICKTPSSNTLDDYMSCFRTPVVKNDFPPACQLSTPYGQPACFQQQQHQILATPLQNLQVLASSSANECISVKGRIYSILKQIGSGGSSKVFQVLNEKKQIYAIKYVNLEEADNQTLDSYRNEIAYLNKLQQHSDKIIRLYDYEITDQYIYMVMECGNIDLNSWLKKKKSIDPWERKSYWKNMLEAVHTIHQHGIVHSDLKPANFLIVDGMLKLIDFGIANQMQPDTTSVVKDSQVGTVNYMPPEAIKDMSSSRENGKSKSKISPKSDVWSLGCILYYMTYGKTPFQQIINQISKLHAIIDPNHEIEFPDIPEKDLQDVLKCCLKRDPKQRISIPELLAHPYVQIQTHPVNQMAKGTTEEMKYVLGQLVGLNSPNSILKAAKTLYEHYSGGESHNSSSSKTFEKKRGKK
In words: Inhibition of TTK in human CAL51 cells assessed as decrease in phosphorylated KNL-1 T943 levels after 1 hr by Western blot analysis. Type of data set: cell-based. In general terms: In western blotting, separated proteins are transferred to a membrane and probed.

Data set [3] deals with Mus musculus. In words: Inhibition of mitosis in human CAL51 cells xenografted in CB17 SCID mouse assessed reduction in pHH3 ser10 level at 30 mg/kg, po administered as single dose measured after 1 hr by MSD electrochemiluminescent immunoassay. Type of data set: functional, organism-based. The procedure, abridged:
(§2)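 CB17 SCID mice bearing CAL-51 tumours of 300-500 mm3 given compound orally. At preset time points the mice were euthanised and the tumours dissected and snap-frozen in liquid nitrogen. pHH3 Ser10 or cleaved caspase measured by MSD electrochemiluminescent immunoassay kit. Data are mean ± SEM.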
(In general: Xenograft models place foreign cells or tissue in a host animal.)

Data set [4] can be described thus: Toxicity in CB17 SCID mouse xenografted with human CAL51 cells assessed as loss of body weight at 30 mg/kg, po […] for 16 days and measured up to 31 days. Format: organism-based. The following applies: in vivo. An outline of the steps: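 Female CB17 SCID mice bearing subcutaneous CAL-51 xenografts (2×10^6 cells). Oral dosing once weekly at 30-120 mg/kg, or 30 mg/kg BID once weekly, for 16 days. Body weight loss tracked alongside tumour measurements, against vehicle.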

Data set [5] in a line: Metabolic stability in human liver S9 fraction assessed as parent compound remaining after 60 mins. Format: ADME, subcellular. Conditions: read-out: Stability.
The species entered for data set [6] is Homo sapiens. In words: Selectivity ratio of IC50 for recombinant human full length His-tagged JNK1 expressed in baculovirus expression system to IC50 for inhibition of Kinase Tracer 236 binding to recombinant human full-length GST-tagged TTk expressed in baculovirus expression system.
The target in data set [7] is T2, Mitogen-activated protein kinase 10 (Homo sapiens, UniProt P53779). In words: Inhibition of recombinant human full length N-terminal GST-tagged JNK3 expressed in baculovirus expression system by Z'-LYTE assay.
Data set [8] concerns CAL-51. In words: Antitumor activity against human CAL51 cells xenografted in CB17 SCID mouse assessed as tumor growth inhibition at 30 mg/kg, po administered every seven days for 16 days and measured twice per week up to 31 days by caliper method relative to control. Type of data set: functional. Conditions: CAL-51, po, read-out: TGI. The procedure, abridged:
(§3)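 Female CB17 SCID mice, 6-8 weeks old, inoculated subcutaneously with 2×10^6 CAL-51 cells. Oral dosing once weekly (QW) at 30-120 mg/kg, or 30 mg/kg BID QW, for 16 days, against vehicle control. Tumour long and short axes measured twice weekly by digital caliper; volume = width² × length/2. Values are TGI; data are mean ± SEM.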

Data set [9] deals with CAL-51. The experiment in a line: Induction of apoptosis in human CAL51 cells xenografted in CB17 SCID mouse assessed as activation of cleaved caspase-3 at 30 mg/kg, po measured after 1 to 48 hrs by MSD electrochemiluminescent immunoassay relative to control. Type of data set: functional. The procedure, abridged: as §2
The species named for data set [10] is Homo sapiens. In words: Selectivity ratio of IC50 for recombinant human full length His-tagged JNK2 expressed in baculovirus expression system to IC50 for inhibition of Kinase Tracer 236 binding to recombinant human full-length GST-tagged TTk expressed in baculovirus expression system.
The target of data set [11] is T3, Dual specificity tyrosine-phosphorylation-regulated kinase 3 (Homo sapiens, UniProt O43781).
T3 sequence (O43781 whole entry): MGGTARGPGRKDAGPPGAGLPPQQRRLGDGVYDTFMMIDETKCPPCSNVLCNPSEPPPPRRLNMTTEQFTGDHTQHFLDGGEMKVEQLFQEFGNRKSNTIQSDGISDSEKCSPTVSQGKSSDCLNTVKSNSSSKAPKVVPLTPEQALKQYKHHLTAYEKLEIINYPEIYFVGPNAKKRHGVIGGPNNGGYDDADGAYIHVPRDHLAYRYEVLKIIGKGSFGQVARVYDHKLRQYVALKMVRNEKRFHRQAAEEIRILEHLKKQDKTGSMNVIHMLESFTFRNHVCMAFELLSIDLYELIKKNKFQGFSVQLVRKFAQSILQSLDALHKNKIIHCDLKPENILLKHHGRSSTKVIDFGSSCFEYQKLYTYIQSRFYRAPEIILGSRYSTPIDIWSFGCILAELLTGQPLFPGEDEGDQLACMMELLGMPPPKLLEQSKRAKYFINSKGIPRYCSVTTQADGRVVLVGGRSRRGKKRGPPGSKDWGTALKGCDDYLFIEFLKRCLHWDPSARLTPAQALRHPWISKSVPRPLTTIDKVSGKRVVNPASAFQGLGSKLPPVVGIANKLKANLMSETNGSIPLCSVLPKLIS
In words: Inhibition of recombinant human full length GST-tagged DYRK3 expressed in baculovirus expression system by Z'-LYTE assay.

Data set [12] has as its target T2, Mitogen-activated protein kinase 10. In words: Inhibition of recombinant human full length N-terminal GST-tagged JNK3 expressed in baculovirus expression system at 3 uM by Z'-LYTE assay relative to control. An outline of the steps:
as §1

The subject of data set [13] is CAL-51. In words: Antitumor activity against human CAL51 cells xenografted in CB17 SCID mouse assessed as tumor growth inhibition at 60 mg/kg, po administered every seven days for 16 days and measured twice per week up to 31 days by caliper method relative to control. Format: functional. Conditions: CAL-51, po, read-out: TGI. The procedure, abridged:
as §3

Calls of active or inactive are those of the source. The calls are words filed in the database; no cut-off is given here.

T2 sequence (P53779 whole entry): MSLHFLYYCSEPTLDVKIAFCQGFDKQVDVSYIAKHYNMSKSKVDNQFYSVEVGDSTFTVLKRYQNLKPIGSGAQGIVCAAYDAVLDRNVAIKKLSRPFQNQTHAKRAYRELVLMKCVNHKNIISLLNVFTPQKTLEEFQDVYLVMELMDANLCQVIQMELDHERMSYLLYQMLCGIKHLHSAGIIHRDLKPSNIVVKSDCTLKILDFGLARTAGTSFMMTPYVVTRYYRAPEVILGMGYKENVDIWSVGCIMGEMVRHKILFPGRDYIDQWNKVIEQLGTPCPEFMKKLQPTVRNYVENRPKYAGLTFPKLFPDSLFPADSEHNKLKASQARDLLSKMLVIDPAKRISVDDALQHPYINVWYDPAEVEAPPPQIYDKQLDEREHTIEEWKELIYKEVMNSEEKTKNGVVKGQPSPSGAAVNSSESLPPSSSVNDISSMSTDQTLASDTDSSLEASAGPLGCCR
Chain of LRRK2 (Q5S007 whole entry, the tested form may be a part): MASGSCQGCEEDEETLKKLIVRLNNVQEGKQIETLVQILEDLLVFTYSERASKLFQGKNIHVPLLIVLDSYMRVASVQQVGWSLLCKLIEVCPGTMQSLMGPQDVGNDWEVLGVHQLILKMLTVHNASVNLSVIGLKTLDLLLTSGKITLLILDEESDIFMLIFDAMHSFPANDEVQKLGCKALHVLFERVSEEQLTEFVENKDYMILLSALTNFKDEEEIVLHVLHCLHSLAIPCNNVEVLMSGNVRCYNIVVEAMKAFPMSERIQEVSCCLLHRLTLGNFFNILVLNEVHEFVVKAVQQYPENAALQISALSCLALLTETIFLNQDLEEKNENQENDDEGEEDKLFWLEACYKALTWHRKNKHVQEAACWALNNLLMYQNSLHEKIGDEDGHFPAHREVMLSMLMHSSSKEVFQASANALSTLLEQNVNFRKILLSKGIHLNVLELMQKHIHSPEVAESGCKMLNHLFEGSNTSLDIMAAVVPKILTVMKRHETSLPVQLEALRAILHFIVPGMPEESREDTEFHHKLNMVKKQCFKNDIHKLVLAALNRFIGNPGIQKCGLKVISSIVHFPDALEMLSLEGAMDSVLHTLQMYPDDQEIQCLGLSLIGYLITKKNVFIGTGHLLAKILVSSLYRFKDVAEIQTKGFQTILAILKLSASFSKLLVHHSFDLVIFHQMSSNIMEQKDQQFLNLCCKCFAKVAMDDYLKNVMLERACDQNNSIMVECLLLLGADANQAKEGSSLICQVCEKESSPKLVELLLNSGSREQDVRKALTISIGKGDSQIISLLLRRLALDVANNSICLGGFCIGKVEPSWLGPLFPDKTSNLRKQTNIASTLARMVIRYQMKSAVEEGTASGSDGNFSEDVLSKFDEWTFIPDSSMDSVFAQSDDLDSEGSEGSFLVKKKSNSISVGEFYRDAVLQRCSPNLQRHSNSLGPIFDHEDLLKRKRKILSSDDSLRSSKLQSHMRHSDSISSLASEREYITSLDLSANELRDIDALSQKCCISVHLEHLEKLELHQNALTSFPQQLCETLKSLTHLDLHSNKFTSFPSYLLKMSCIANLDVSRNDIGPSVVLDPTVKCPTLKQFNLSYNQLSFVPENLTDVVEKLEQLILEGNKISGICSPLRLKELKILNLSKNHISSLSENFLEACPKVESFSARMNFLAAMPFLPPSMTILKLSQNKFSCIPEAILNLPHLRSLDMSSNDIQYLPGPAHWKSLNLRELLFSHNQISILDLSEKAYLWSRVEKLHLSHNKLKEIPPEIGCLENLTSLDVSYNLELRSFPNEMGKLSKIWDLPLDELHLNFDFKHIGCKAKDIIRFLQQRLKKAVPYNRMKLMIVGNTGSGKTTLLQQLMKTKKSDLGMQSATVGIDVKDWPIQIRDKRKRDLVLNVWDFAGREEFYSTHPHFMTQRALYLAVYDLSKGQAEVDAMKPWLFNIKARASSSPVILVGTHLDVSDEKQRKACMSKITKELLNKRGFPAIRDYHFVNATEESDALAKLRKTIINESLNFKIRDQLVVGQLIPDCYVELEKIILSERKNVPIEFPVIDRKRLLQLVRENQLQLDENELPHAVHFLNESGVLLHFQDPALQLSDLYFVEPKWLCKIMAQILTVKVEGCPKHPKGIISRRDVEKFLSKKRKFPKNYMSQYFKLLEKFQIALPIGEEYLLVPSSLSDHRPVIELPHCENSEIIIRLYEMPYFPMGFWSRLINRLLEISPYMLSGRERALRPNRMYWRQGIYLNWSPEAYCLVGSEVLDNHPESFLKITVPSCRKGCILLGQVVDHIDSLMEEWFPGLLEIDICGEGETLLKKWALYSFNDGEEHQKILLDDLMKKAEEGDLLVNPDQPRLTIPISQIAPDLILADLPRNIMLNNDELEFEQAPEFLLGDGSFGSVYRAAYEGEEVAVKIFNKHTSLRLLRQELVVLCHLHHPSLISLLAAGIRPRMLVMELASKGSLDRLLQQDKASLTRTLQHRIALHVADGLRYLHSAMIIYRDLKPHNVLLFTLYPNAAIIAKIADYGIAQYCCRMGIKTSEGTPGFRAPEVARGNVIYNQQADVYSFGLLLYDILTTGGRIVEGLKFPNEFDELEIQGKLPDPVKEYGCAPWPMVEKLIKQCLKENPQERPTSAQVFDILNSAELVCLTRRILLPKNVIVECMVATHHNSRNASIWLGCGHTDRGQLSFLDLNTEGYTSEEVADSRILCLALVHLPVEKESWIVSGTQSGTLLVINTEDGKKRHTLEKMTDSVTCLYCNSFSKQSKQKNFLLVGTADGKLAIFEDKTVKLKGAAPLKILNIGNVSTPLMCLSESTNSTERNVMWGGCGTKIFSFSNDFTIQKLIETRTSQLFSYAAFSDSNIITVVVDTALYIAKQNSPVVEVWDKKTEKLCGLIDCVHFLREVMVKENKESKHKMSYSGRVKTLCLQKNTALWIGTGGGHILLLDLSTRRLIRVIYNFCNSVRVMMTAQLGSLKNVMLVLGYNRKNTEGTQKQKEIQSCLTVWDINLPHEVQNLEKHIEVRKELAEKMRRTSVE

As a reminder, the inhibition is the drop in the measured response relative to a control, in per cent. What is called IC50 is the midpoint of a concentration-inhibition curve. On to `C[C@@H](Oc1cc(C(=O)N(C)C)ccc1Nc1nc(O[C@H]2CC[C@@](C)(O)CC2)c2c(Cl)c[nH]c2n1)C(F)(F)F`, for which the inhibition at 1 h, 3 µM in data set [1] is over 80%. Also, the half-inhibitory concentration (IC50) came to 30000 pM in data set [2], 107 pM in data set [7] and 104 pM in [11]. Also, in data set [3], the inhibition entry was “Active”. In addition, the Activity result is reported as “Non-Toxic” in data set [4] and 250% in [9]. For the same compound, the remaining at 1 h in [5] was found to be 65%. Further, the Ratio IC50 in data set [6] and in data set [10] was under 100 each time. Also, in [8], the inhibition in vivo at 30 mg/kg was determined as 59%. Moreover, the inhibition in data set [12] was over 80%. Further, in data set [13], the inhibition in vivo at 60 mg/kg came out at 65%.
